This is a sample that favours compounds with a hit; in the whole collection about 3.4% have one here.
Arrestin-AP2 inh: blocks beta-arrestin peptide binding to AP2 adaptin | FITC-arrestin peptide / GST-AP2 beads, flow cytometry; AP2 beta2 appendage carries R879A mutation | inhibition, % at 10 µM | hit rate 0.31% among 340,000;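 active = inhibition above a set limit, near 3 SD of compounds lacking own fluorescence, cut at about 54% in these data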;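 note: plate controls were DMSO wells for no effect and 5 µM unlabelled arrestin peptide for full effect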
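Test system: GST-tagged AP2 beta2-adaptin appendage (R879A) on 4 µm glutathione beads; also added: fluorescein-tagged arrestin peptide at 50 nM final; timing: 12 min plus 1 h, RT; signal: flow cytometry, FL1 (488/535 nm); read-out: percent drop in bead-associated FITC signal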
APOBEC3A inh: human APOBEC3A DNA deaminase inhibition | recombinant A3A, FAM/TAMRA ssDNA deamination fluorescence | inhibition, % at 20 µM | hit rate 0.41% among 330,000 | AID 493011;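 active = at least 40% inhibition at 20 µM here, with at most 30% in a related deaminase screen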;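 note: plate controls were A3A with DMSO for no effect and wells lacking A3A enzyme for full effect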
Target sequence (P31941 whole entry, looked up): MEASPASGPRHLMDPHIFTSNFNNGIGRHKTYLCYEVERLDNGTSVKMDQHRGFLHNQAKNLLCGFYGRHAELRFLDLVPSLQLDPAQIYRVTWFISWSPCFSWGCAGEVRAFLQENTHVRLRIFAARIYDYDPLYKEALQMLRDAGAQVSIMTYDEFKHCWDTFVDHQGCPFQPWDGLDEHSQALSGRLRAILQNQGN
APOBEC3G inh: APOBEC3G (human) deaminase inhibition | AID 493012 | Q9HC16 | hit rate 0.28% among 330,000 | recombinant A3G, ssDNA deamination FAM/TAMRA fluorescence | inhibition, % at 20 µM;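 active = inhibition of at least 40% at 20 µM, with no more than 30% in the related APOBEC3A deaminase screen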;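 note: plate controls were DMSO wells with A3G for no effect and wells lacking A3G enzyme for full effect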
PolyA inhibitor: blocks polyadenylation in yeast reporter cells. S. cerevisiae SKY197-pL101 polyadenylation reporter, beta-gal luminescence; efflux-impaired pdr1/pdr3 knockout yeast; score 100 = 6 SD above DMSO. activity score, % at 12 µM. hit rate 0.02% among 300,000;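 active = lowest replicate activity score at least 50, where 100 means six control SD above control mean; inconclusive = lowest score under 50 but half or more replicates reach 50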;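 note: yeast exposed to compound for 9 h at 30 °C; higher score means more reporter readthrough which indicates perturbed polyadenylation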
AHR activator: activates the human aryl hydrocarbon receptor; hit rate 2.5% among 320,000; AID 2796; P35869; AHR-responsive luciferase reporter cells, luminescence; activation, % at 5 µM; in the data active = activation above about 47%;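 note: 0% = vehicle wells and 100% = reference agonist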
UCH37 inh: inhibitors of human deubiquitinating enzyme UCH37; AID 588478; Q9Y5K5; hit rate 0.33% among 330,000; inhibition, % (no concentration beside the values); purified proteasome/UCH37, Ub-AMC cleavage fluorescence;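 active = mean inhibition over replicate wells above about 20%, limit read from the data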;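 note: 0% = compound-free wells with enzyme and 100% = wells lacking proteasome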
Target sequence (Q9Y5K5 whole entry, looked up): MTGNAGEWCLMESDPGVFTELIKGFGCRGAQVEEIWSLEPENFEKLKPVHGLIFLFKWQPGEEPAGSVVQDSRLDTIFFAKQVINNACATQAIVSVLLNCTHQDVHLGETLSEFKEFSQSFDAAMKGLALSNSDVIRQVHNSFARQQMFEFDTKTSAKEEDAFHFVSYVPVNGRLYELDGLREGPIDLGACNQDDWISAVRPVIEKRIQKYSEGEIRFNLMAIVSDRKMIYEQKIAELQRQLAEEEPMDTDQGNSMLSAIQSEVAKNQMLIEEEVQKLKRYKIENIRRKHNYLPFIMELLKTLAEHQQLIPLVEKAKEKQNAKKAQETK
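Schedule: 30 min plus 25 min, room temperature / Material: human UCH37 within purified proteasomes / Technique: AMC fluorescence intensity at 355/460 nm / Buffer or medium: pH 7.4 Tris-HCl (50 mM) with ovalbumin, ATP-MgCl2, DTT / Controls: wells without proteasome as full block, compound-free enzyme plus substrate as uninhibited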
An asterisk follows results filed as active; i = inactive; ? = inconclusive; nt = no result given.

SMILES	Arrestin-AP2 inh	APOBEC3A inh	APOBEC3G inh	PolyA inhibitor	AHR activator	UCH37 inh
Cc1nc2nc(SCC(=O)C(C)(C)C)[nH]c2cc1Br	-6	1	-5	21	47*	4
O=C(Nc1cccc(-c2cn3cccnc3n2)c1)c1ccc2c(c1)OCO2	0	0	-4	8	49*	-328
Cn1c2ccccc2c2n[nH]c(=S)nc21	-3	-3	27	?	75*	7
CCCc1cc(C(=O)NN=Cc2ccc(CC)s2)c2ccccc2n1	nt	nt	nt	nt	nt	-3
O=C(NNC(=O)c1cccs1)c1ccc(Cl)c([N+](=O)[O-])c1	5	-2	-6	14	0	21*
COc1cccc(-c2c(C(=O)NN=Cc3ccsc3)nnn2-c2nonc2N)c1	nt	nt	nt	nt	nt	5
COc1ccccc1C=NNC(=O)C(C)Cn1cnc2ccccc21 (configuration not stated)	nt	nt	nt	nt	nt	1
CN1C[C@@H](c2ccc(Cl)c(Cl)c2)[C@@]2(COc3ccccc3C2=O)[C@@]12C(=O)Nc1ccccc12	nt	nt	nt	nt	nt	2
CCOc1ccccc1NC(=O)c1ccccc1NC(=O)c1ccco1	-6	-3	-7	5	70*	0
COc1ccc(S(=O)(=O)Nc2cc(SCC(=O)O)c(O)c3ccccc23)cc1	4	1	19	-10	66*	16
N#Cc1cc(-c2ccccc2)nc(N2CCNCC2)n1	12	1	-1	6	50*	-24
COc1cc2c(cc1OC)-c1n[nH]c(=S)n1C(C)(C)C2	-14	-6	48*	-4	-1	-1
CCCCC(=O)Nc1nn(CCC)c2nc3ccccc3cc12	-11	0	-5	-8	47*	-80
Cc1nc2cc(-c3sccc3-n3cccc3)nn2c(C)c1C	0	1	-1	-13	69*	-4
CC(=O)Nc1ccc(S(=O)(=O)Nc2nc3ccccc3nc2N2CCCCCC2)cc1	1	3	-1	-5	-2	3
O=c1[nH]c(Cc2cccs2)nc2ccccc12	-3	5	-2	-8	3	1
CCC(CC)C(=O)Nc1nnc(-c2cccs2)s1	8	0	4	-11	73*	-9
Cc1nc2cc3nc(C(F)(F)F)[nH]c3cc2[nH]1	-5	1	-4	-4	50*	nt
COc1ccc(C=NNC(=O)c2ccc(O)cc2)cc1CN1CCCc2ccccc21	nt	nt	nt	nt	nt	-1
COc1ccc(OC)c(N/C(=N/c2nc(C)cc(C)n2)NC(C)=O)c1	18	-1	-4	-6	30	nt
CC(=O)NS(=O)(=O)c1ccc(Nc2ccc([N+](=O)[O-])c3nonc23)cc1	0	8	2	-11	1	25*
CC1(C)CC(C(N)=S)CCO1 (configuration not stated)	3	0	0	-5	1	4
CC(=O)N(C(C)=O)c1nc(-c2ccccc2)cn1N=Cc1ccccc1	nt	nt	nt	nt	nt	5
Cc1cccc(NC(=S)NN=Cc2cccc([N+](=O)[O-])c2)c1	nt	nt	nt	nt	nt	1
O=C(NN=Cc1ccccc1OCc1ccccc1)c1ccco1	nt	nt	nt	nt	nt	1
SMILES	Arrestin-AP2 inh	APOBEC3A inh	APOBEC3G inh	PolyA inhibitor	AHR activator	UCH37 inh
NC(=NN=Cc1cccc([N+](=O)[O-])c1)c1nonc1N	nt	nt	nt	nt	nt	2
COc1ccccc1C1Nc2cccc3cccc(c23)N1	39	3	-4	-7	60*	-15
Oc1c(Br)cc(C=NNC(=S)NCc2ccco2)cc1Br	nt	nt	nt	nt	nt	-34
CC(=O)COc1cccc2ccc(/C=C/c3ccc(Br)s3)nc12	9	-2	-6	-3	72*	-34
Cc1nc2cc(N3CCCCC3)c(NC(=O)c3cccnc3)cc2c(=O)n1Cc1ccccc1	4	-1	-3	-10	49*	-52
COc1ccc(/C=N/n2cncn2)cc1Cn1cc([N+](=O)[O-])cn1	-9	-2	-1	-8	1	nt
COc1ccc(C(=O)Nc2cccc3nc(C)ccc23)c(OC)c1	6	-6	1	3	72*	3
CC(=O)c1c(C)[nH]c(C(=O)Nc2ccccn2)c1C	-2	1	-3	16	71*	1
Cc1ccc(S(=O)(=O)NN=Cc2ccc(OCC(=O)NC(C)C)cc2)cc1	nt	nt	nt	nt	nt	28*
CC1CC(=O)c2c(cc3c(-c4c(O)cc(O)c5c(O)c6c(cc45)OC(C)CC6=O)c(O)cc(O)c3c2O)O1 (configuration not stated)	6	65	61	19	-1	22*
CCOC(=O)c1cc(C(C)=NOC(=O)c2ccc(Cl)cc2)on1	nt	nt	nt	nt	nt	4
Cn1c(O)c(N=Nc2nc(-c3ccccc3)cs2)c2ccccc21	14	5	9	-8	54*	0
COc1cccc2cc(-c3nc4ccccc4o3)c(=O)oc12	8	2	-1	103*	18	-24
Cc1ccc(NC(=O)c2cc3c(=O)oc4ccccc4c3s2)nc1	-15	4	8	11	1	nt
COC(=O)c1c(-c2ccccc2)noc1-c1ccccc1	5	-3	-6	-35	53*	5
COc1ccc(/C=N/NC(=S)Nc2cc(C(F)(F)F)ccc2Cl)cc1	9	2	-3	-6	54*	nt
Fc1ccccc1Nc1nc(-c2ccncc2)nc2ccccc12	17	0	1	-30	56*	-5
COc1ccc(-c2cc(-c3ccc(Cl)cc3)n[nH]2)c(O)c1	11	2	-7	-11	7	2
COc1ccccc1C(=O)Nc1cccc2nc(C)ccc12	-4	-3	-1	-4	53*	3
Cc1nonc1C(=O)NN=Cc1ccc(O)cc1O	nt	nt	nt	nt	nt	7
Oc1ccccc1C=Nn1c(COc2ccccc2)n[nH]c1=S	nt	nt	nt	nt	nt	1
COc1ccc(/C=C/c2c(-c3cccc(C)c3)oc3ccc(N4CCOCC4)cc23)cc1	-6	-2	4	13	62*	-168
O=C(c1ccccc1)c1cc2ccccc2oc1=O	-5	-3	-3	2	49*	6
Nc1c2c(nc3ccc(Br)cc13)N(C1CCCCC1)CC2	nt	0	-5	-8	52*	nt
CN(C1CCCCC1)S(=O)(=O)c1ccc(SCC(=O)NC(C)(C)C)nc1	-4	-2	-11	nt	0	2
Cc1ccc(NC(=S)NNC(=S)NC2CCCCC2)cc1	3	4	-1	-8	50*	-2
COc1ccc(Br)cc1C=c1sc2nc(-c3ccco3)nn2c1=O	nt	nt	nt	nt	nt	-1
Nc1nonc1-n1nnc(C(=O)NN=Cc2cccc(F)c2)c1-c1ccccc1	nt	nt	nt	nt	nt	5
